According to ChEMBL document CHEMBL4765342, “Substituted benzothiophene and benzofuran derivatives as a novel class of bone morphogenetic Protein-2 upregulators: Synthesis, anti-osteoporosis efficacies in ovariectomized rats and a zebrafish model, and ADME properties” (Eur J Med Chem, 2020):
Calls of active or inactive are those of the source. The calls are words filed in the database; no cut-off is given here.

Experiments:
[1] = biological target: Runt-related transcription factor 2 (Mus musculus) (UniProt Q08775); assay: Upregulation of Runx2 transcriptional activity in mouse MC3T3-E1 cells transfected with p6OSE2-luc at 10 uM incubated for 48 hrs by firefly luciferase reporter gene assay relative to control; assay type: cell-based; settings: filed as activator
Sequence of Runt-related transcription factor 2 (Mus musculus) (Q08775 whole entry): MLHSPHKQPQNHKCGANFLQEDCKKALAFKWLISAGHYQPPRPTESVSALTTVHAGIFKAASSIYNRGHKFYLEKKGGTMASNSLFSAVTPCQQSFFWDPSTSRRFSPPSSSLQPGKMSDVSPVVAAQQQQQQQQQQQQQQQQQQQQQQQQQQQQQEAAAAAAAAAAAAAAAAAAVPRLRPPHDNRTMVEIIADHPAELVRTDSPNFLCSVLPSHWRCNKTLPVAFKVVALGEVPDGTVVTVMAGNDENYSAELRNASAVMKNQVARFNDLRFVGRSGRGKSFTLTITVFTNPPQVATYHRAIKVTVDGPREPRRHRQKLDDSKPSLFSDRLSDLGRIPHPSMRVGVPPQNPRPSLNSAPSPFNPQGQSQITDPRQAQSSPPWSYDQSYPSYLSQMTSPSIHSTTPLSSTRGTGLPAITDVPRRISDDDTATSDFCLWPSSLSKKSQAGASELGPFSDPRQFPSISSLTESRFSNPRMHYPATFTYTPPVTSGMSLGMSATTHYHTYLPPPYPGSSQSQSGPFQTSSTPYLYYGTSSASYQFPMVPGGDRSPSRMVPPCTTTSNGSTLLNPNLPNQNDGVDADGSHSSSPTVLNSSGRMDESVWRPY
Outline: (§1)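 MC3T3-E1 cells reverse-transfected in suspension with p6OSE2-luc (Runx2-responsive reporter), 100 ng DNA per well, 10^5 cells/ml in α-MEM with 10% FBS, 37 °C in CO2. After 24 h the medium was replaced with complete medium containing compound, with lovastatin as positive control. Firefly luciferase read after a further 48 h as relative luminescence units. Significance by Dunnett's test.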

MC3T3-E1 = assay: Cytotoxicity against mouse MC3T3-E1 cells at 100 uM; assay type: cell-based; settings: mc3t3-e1, 100 µM
[2] = Hepatotoxicity in BALB/c mouse assessed as effect on serum AST level at 50 to 100 mg/kg, ig administered for 14 days; assay type: toxicity, organism-based; settings: in vivo, po, 336 h, dose 50-100 mg/kg, time 14 day
Outline: (§2)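 BALB/c mice, 10 per group, gavaged daily for 14 days at 50 or 100 mg/kg; blank control group included. Hair, behaviour and neurological signs (fremitus, convulsion, spasm, gait disturbance) were observed. At day 14, mice were weighed and given routine blood tests and serum biochemistry (ALT, AST, urea, creatinine; n = 10). Liver and kidney were examined on paraffin-embedded histology sections.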

[3] = Toxicity in BALB/c mouse assessed as effect on hair at 50 to 100 mg/kg, ig administered for 14 days; assay type: organism-based; settings: in vivo, po, 336 h, dose 50-100 mg/kg, time 14 day; outline: as §2
[4] = Apparent permeability across apical to basolateral side in human Caco-2 cells at 10 uM incubated for 2 hrs LC-MS/MS analysis; assay type: ADME, cell-based; settings: Caco-2
Outline: (§3)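 Caco-2 monolayers, apical to basolateral direction. Plates preincubated 30 min at 37 °C, then exposed to 10 µM compound for 2 h at 37 °C without shaking. Donor and receiver samples were quenched, centrifuged and measured by LC/MS/MS, in duplicate. Papp calculated from receiver concentration, area and time. Monolayer integrity checked by TEER and by Lucifer yellow leakage (30 min, 37 °C, ex 485/em 530 nm).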

Rattus norvegicus [5] = assay: Antiosteoporotic activity in Sprague-Dawley rat model of OVX-induced bone loss assessed as increase in trabecular bone mineral density at 30 mg/kg, ig administered for 3 months with 1 day break after 6 consecutive days administration; assay type: functional, organism-based
Outline: (§4)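 Female SD rats given bilateral ovariectomy (sham: fat tissue removed instead), adapted 1 week beforehand; dosing began on postoperative day 10, n = 10 per group. Test drugs as 3 mg/mL suspension by gavage; raloxifene hydrochloride at 0.5 mg/mL. Controls got water. Tetracycline 30 mg/kg ip 16 and 3 days before euthanasia. Tibia stained sections give trabecular morphology and TBV%. BMD of L4-6 measured by densitometry under pentobarbital 45 mg/kg anaesthesia. Reported as mean ± SD.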

[6] = Toxicity in BALB/c mouse assessed as gait disturbance at 50 to 100 mg/kg, ig administered for 14 days; assay type: organism-based; settings: in vivo, po, 336 h, dose 50-100 mg/kg, time 14 day; outline: as §2
[7] = Toxicity in BALB/c mouse assessed as inflammatory infiltration in liver at 50 to 100 mg/kg, ig administered for 14 days; assay type: organism-based; settings: in vivo, po, 336 h, dose 50-100 mg/kg, time 14 day; outline: as §2
Rattus norvegicus [8] = assay: Antiosteoporotic activity in Sprague-Dawley rat model of OVX-induced bone loss assessed as increase in number of trabeculae at 30 mg/kg, ig administered for 3 months with 1 day break after 6 consecutive days administration; assay type: functional, organism-based; outline: as §4
[9] = Toxicity in BALB/c mouse assessed as necrosis in renal tubular epithelial cells at 50 to 100 mg/kg, ig administered for 14 days; assay type: organism-based; settings: in vivo, po, 336 h, dose 50-100 mg/kg, time 14 day
Outline: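 BALB/c mice, 10 per group: untreated blank group plus low (50 mg/kg) and high (100 mg/kg) dose groups, intragastric once daily for 14 days. Hair, behaviour and neurological signs monitored throughout. At day 14 mice were weighed and dissected. Kidney and liver tissue was fixed in 3 mm pieces, dehydrated through graded alcohol, cleared in xylene, embedded in paraffin, sectioned and examined histopathologically.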

[10] = Toxicity in BALB/c mouse assessed as effect on body weight at 50 to 100 mg/kg, ig administered for 14 days; assay type: organism-based; settings: in vivo, po, 336 h, dose 50-100 mg/kg, time 14 day; outline: as §2
[11] = Hepatotoxicity in BALB/c mouse assessed as effect on serum ALT level at 50 to 100 mg/kg, ig administered for 14 days; assay type: toxicity, organism-based; settings: in vivo, po, 336 h, dose 50-100 mg/kg, time 14 day; outline: as §2
[12] = Renal toxicity in BALB/c mouse assessed as effect on serum creatinine level at 50 to 100 mg/kg, ig administered for 14 days; assay type: organism-based; settings: in vivo, po, 336 h, dose 50-100 mg/kg, time 14 day; outline: as §2
Rattus norvegicus [13] = assay: Antiosteoporotic activity in Sprague-Dawley rat model of OVX-induced bone loss assessed as increase in thickness of trabeculae at 30 mg/kg, ig administered for 3 months with 1 day break after 6 consecutive days administration; assay type: functional, organism-based; outline: as §4
Rattus norvegicus [14] = assay: Antiosteoporotic activity in Sprague-Dawley rat model of OVX-induced bone loss assessed as narrowed gap between trabeculae at 30 mg/kg, ig administered for 3 months with 1 day break after 6 consecutive days administration; assay type: functional, organism-based; outline: as §4
[15] = Solubility in PBS buffer at pH 7.4 assessed as precipitation of compound at 625 nM; assay type: physicochemical; settings: pH 7.4, 0.625 µM
[16] = Solubility in PBS buffer at pH 7.4 assessed as precipitation of compound at 10000 nM; assay type: physicochemical; settings: pH 7.4, 10 µM
[17] = Toxicity in BALB/c mouse assessed as hepatocyte nucleus mitosis at 50 to 100 mg/kg, ig administered for 14 days; assay type: organism-based; settings: in vivo, po, 336 h, dose 50-100 mg/kg, time 14 day; outline: as §2
[18] = Toxicity in BALB/c mouse assessed as fremitus at 50 to 100 mg/kg, ig administered for 14 days; assay type: organism-based; settings: in vivo, po, 336 h, dose 50-100 mg/kg, time 14 day; outline: as §2
[19] = Toxicity in BALB/c mouse assessed as muscle spasm at 50 to 100 mg/kg, ig administered for 14 days; assay type: organism-based; settings: in vivo, po, 336 h, dose 50-100 mg/kg, time 14 day; outline: as §2
Rattus norvegicus [20] = assay: Antiosteoporotic activity in Sprague-Dawley rat model of OVX-induced bone loss assessed as increase in trabecular bone volume at 30 mg/kg, ig administered for 3 months with 1 day break after 6 consecutive days administration; assay type: functional, organism-based; outline: as §4
[21] = Toxicity in BALB/c mouse assessed as effect on liver megakaryocyte at 50 to 100 mg/kg, ig administered for 14 days; assay type: organism-based; settings: in vivo, po, 336 h, dose 50-100 mg/kg, time 14 day; outline: as §2
[22] = Toxicity in BALB/c mouse assessed as hepatocyte necrotic foci at 50 to 100 mg/kg, ig administered for 14 days; assay type: organism-based; settings: in vivo, po, 336 h, dose 50-100 mg/kg, time 14 day; outline: as §2
[23] = Solubility in PBS buffer at pH 7.4 assessed as precipitation of compound at 312.5 nM; assay type: physicochemical; settings: pH 7.4, 0.3125 µM
[24] = Toxicity in BALB/c mouse assessed as effect on behavioral change at 50 to 100 mg/kg, ig administered for 14 days; assay type: organism-based; settings: in vivo, po, 336 h, dose 50-100 mg/kg, time 14 day; outline: as §2
[25] = Solubility in PBS buffer at pH 7.4 assessed as precipitation of compound at 5000 nM; assay type: physicochemical; settings: pH 7.4, 5 µM
[26] = Solubility in PBS buffer at pH 7.4 assessed as precipitation of compound at 2500 nM; assay type: physicochemical; settings: pH 7.4, 2.5 µM
[27] = Solubility in PBS buffer at pH 7.4 assessed as precipitation of compound at 156.25 nM; assay type: physicochemical; settings: pH 7.4, 0.15625 µM
[28] = Permeability across apical to basolateral side in human Caco-2 cells assessed as transepithelial electrical resistance at 10 uM incubated for 2 hrs LC-MS/MS analysis; assay type: ADME, cell-based; settings: caco-2, 2 h; outline: as §3
[29] = Permeability across apical to basolateral side in human Caco-2 cells assessed as […] yellow leakage at 10 uM incubated for 2 hrs LC-MS/MS analysis; assay type: ADME, cell-based; settings: caco-2, 2 h; outline: as §3
[30] = Renal toxicity in BALB/c mouse assessed as effect on serum urea level at 50 to 100 mg/kg, ig administered for 14 days; assay type: organism-based; settings: in vivo, po, 336 h, dose 50-100 mg/kg, time 14 day; outline: as §2
[31] = Toxicity in BALB/c mouse assessed as convulsion at 50 to 100 mg/kg, ig administered for 14 days; assay type: organism-based; settings: in vivo, po, 336 h, dose 50-100 mg/kg, time 14 day; outline: as §2
Danio rerio [32] = species: Danio rerio; assay: Antiosteoporotic activity in Zebra fish model of dexamethasone-induced bone loss assessed as increase in BMP-2 expression at 1 uM incubated for 24 hrs in presence of dexamethasone by Western blot analysis; assay type: functional, organism-based
Outline: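 Protein extracts were prepared from untreated, dexamethasone-treated and drug-treated (1 µM, 24 h) zebrafish, and BMP-2 protein was then assessed.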

Danio rerio [33] = species: Danio rerio; assay: (§5) Antiosteoporotic activity in Zebra fish model of dexamethasone-induced bone loss assessed as increase in bone mineralization by measuring increase in integrated optical density 6hpf embryo treated for 72 hrs with dexamethasone followed by incubation with drug and measured after 6 days post-fertilization by alizarin dye based imaging analysis; assay type: functional, organism-based; settings: dose 1-25 µM, time 3.0 day
Outline: (§6)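 AB-line zebrafish embryos at 6 hpf held in dexamethasone solution for 72 h, then exposed to drug, and cultured to 6 dpf. Larvae stained with alizarin red, rehydrated, decolorised and photographed. Stained area and integrated optical density were summed over the left-flank branchial bones: cleithrum, compass, opercle and branchiostegal rays. Values expressed relative to untreated controls set at 1.00.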

Danio rerio [34] = species: Danio rerio; assay: as §5, with “at 1 to 25 uM” for “by measuring increase in integrated optical density”; assay type: functional, organism-based; settings: dose 1-25 µM, time 3.0 day; outline: as §6
[35] = biological target: Runt-related transcription factor 2 (Mus musculus) (UniProt Q08775); assay: Upregulation of Runx2 transcriptional activity in mouse MC3T3-E1 cells transfected with p6OSE2-luc at 100 uM incubated for 48 hrs by firefly luciferase reporter gene assay relative to control; assay type: cell-based; settings: filed as activator; outline: as §1
Rattus norvegicus [36] = assay: Antiosteoporotic activity in Sprague-Dawley rat model of OVX-induced bone loss assessed as increase in thickness of trabeculae at 5 mg/kg, ig administered for 3 months with 1 day break after 6 consecutive days administration; assay type: functional, organism-based; outline: as §4
Rattus norvegicus [37] = assay: Antiosteoporotic activity in Sprague-Dawley rat model of OVX-induced bone loss assessed as narrowed gap between trabeculae at 5 mg/kg, ig administered for 3 months with 1 day break after 6 consecutive days administration; assay type: functional, organism-based; outline: as §4
Rattus norvegicus [38] = assay: Antiosteoporotic activity in Sprague-Dawley rat model of OVX-induced bone loss assessed as increase in number of trabeculae at 5 mg/kg, ig administered for 3 months with 1 day break after 6 consecutive days administration; assay type: functional, organism-based; outline: as §4
Rattus norvegicus [39] = assay: Antiosteoporotic activity in Sprague-Dawley rat model of OVX-induced bone loss assessed as increase in trabecular bone mineral density at 5 mg/kg, ig administered for 3 months with 1 day break after 6 consecutive days administration; assay type: functional, organism-based; outline: as §4
Rattus norvegicus [40] = assay: Antiosteoporotic activity in Sprague-Dawley rat model of OVX-induced bone loss assessed as increase in trabecular bone volume at 5 mg/kg, ig administered for 3 months with 1 day break after 6 consecutive days administration; assay type: functional, organism-based; outline: as §4

CC[C@H](C)C(=O)O[C@H]1C[C@@H](C)C=C2C=C[C@H](C)[C@H](CC[C@@H]3C[C@@H](O)CC(=O)O3)[C@H]21 [LOVASTATIN]
Activity [1]: 256%
Activity (MC3T3-E1): Toxic

CCOC(=O)c1cc2ccc(OC)cc2o1
Activity [2]: Non-Toxic
Activity [3]: Non-Toxic
Papp A→B at 2 h, 10 µM [4]: < 0.00247 ×10⁻⁶ cm/s
Activity (Rattus norvegicus [5]): Active
Activity [6]: Non-Toxic
Activity [7]: Toxic
Activity (Rattus norvegicus [8]): Active
Activity [9]: Toxic
Activity [10]: Non-Toxic
Activity [11]: Non-Toxic
Activity [12]: Non-Toxic
Activity (Rattus norvegicus [13]): Active
Activity (Rattus norvegicus [14]): Active
solubility [15]: Soluble
solubility [16]: Insoluble
Activity [17]: Toxic
Activity [18]: Non-Toxic
Activity [19]: Non-Toxic
Activity (Rattus norvegicus [20]): Active
Activity [21]: Toxic
Activity [22]: Toxic
solubility [23]: Soluble
Activity [24]: Non-Toxic
solubility [25]: Insoluble
solubility [26]: Insoluble
solubility [27]: Soluble
Activity [28]: 373 Ω·cm²
Activity [29]: 0.152%
Activity [30]: Non-Toxic
Activity [31]: Non-Toxic

COc1ccc2cc(C(=O)NCCN(C)C)oc2c1
Activity (Rattus norvegicus [5]): Active
Activity (Rattus norvegicus [8]): Active
Activity (Rattus norvegicus [13]): Active
Activity (Rattus norvegicus [14]): Active
Activity (Danio rerio [32]): Active
Activity (Rattus norvegicus [20]): Active
Activity (Danio rerio [33]): Dose-dependent effect
Activity (Danio rerio [34]): Active
Activity [35]: 267%

O=C(c1ccc(OCCN2CCCCC2)cc1)c1c(-c2ccc(O)cc2)sc2cc(O)ccc12
Activity (Rattus norvegicus [36]): Active
Activity (Rattus norvegicus [37]): Active
Activity (Rattus norvegicus [38]): Active
Activity (Rattus norvegicus [39]): Active
Activity (Rattus norvegicus [40]): Active
